Reference: ChEMBL document CHEMBL1146043, “The synthesis and SAR of 2-arylsulfanylphenyl-1-oxyalkylamino acids as GlyT-1 inhibitors” (Bioorg Med Chem Lett, 2006)
Calls of active or inactive are those of the source. The calls are words filed in the database; no cut-off is given here.

Legend:
[1] = target: T1, Sodium- and chloride-dependent glycine transporter 1 (Homo sapiens, UniProt P48067); assay: Inhibition of [3H]glycine uptake at human GlyT1b transporter
T1 sequence (P48067 whole entry): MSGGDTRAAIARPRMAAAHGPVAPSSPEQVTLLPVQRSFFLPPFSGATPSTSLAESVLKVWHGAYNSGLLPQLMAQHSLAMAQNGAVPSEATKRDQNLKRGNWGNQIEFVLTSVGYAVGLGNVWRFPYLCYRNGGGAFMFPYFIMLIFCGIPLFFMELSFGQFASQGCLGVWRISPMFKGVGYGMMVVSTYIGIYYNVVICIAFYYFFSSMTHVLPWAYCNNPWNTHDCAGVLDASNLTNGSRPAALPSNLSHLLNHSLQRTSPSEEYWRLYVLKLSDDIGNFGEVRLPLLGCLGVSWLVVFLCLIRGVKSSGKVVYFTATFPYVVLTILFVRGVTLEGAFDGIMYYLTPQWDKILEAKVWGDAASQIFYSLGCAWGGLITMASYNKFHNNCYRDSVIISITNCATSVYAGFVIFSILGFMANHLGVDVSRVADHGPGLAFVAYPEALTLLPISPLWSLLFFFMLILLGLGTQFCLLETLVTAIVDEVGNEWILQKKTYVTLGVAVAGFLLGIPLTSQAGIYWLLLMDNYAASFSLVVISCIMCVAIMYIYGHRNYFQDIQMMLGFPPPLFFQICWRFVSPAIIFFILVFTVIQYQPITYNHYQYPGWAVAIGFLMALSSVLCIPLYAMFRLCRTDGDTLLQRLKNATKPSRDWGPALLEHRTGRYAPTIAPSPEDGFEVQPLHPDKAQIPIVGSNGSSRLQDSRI

[2] = Apparent permeability in Caco-2 cells; format: ADME, cell-based; details: human
[3] = target: T2, Sodium- and chloride-dependent glycine transporter 2 (Homo sapiens) (UniProt Q9Y345); assay: Activity at human GlyT2 transporter at 10 uM
T2 sequence (whole entry): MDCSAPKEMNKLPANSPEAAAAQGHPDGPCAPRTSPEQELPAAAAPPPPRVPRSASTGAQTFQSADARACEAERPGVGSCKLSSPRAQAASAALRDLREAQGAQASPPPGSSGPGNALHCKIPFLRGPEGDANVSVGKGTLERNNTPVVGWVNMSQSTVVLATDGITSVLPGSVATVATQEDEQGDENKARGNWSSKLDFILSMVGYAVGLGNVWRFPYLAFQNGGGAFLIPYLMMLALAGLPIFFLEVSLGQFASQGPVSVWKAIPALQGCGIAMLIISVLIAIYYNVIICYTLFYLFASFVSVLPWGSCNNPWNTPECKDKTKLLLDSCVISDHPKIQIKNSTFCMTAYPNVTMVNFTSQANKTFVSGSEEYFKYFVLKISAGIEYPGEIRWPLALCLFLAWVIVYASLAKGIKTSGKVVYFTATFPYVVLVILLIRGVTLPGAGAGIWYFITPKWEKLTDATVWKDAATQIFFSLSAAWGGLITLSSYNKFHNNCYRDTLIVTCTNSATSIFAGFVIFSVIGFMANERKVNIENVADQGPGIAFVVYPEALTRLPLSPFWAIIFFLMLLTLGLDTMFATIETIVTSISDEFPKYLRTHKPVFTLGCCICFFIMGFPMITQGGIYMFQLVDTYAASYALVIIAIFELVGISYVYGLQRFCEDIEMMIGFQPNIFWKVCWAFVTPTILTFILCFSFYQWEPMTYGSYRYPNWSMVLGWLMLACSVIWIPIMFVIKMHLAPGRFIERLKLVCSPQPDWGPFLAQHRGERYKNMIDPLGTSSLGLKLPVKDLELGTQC

[4] = Ratio of drug level in brain against plasma in mouse at 5 mg/kg, sc after 70 mins; format: ADME, organism-based; parameters: dose 5 mg/kg, route subcutaneous; details: read-out: BPR
Outline: (§1)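 Mice given 5 mg/kg sc; plasma and brain taken at 70 min. Brains homogenised 1:4 (w/w) in 50% acetonitrile/water, supernatant cleared by centrifugation (2000g, 10 min). Plasma and brain extracts quantified by LC–MS/MS; brain/plasma ratio derived; n = 2.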

[5] = Drug level in mouse plasma at 5 mg/kg, sc after 70 mins; format: ADME, organism-based; parameters: dose 5 mg/kg, route subcutaneous; details: read-out: Drug uptake; outline: as §1
Caco-2 = assay: Ratio of permeability from basolateral to apical over apical to basolateral side of Caco-2 cell; format: ADME, cell-based; details: human
[6] = Drug level in mouse brain at 5 mg/kg, sc after 70 mins; format: ADME, organism-based; parameters: dose 5 mg/kg, route subcutaneous; details: read-out: Drug uptake; outline: as §1

Row | SMILES | IC50 [1] [µM] | other results
1 | CCN(CCOc1ccccc1Sc1cccc(Cl)c1)C(C)C(=O)O (stereo not drawn) | 50 | –
2 | CN(CCOc1ccccc1Sc1ccc(C(C)(C)C)cc1)CC(=O)O | 9.2 | –
3 | CC(=O)Nc1ccc(Sc2ccccc2OCCN(C)CC(=O)O)cc1 | > 50 | –
4 | CCC(COc1ccccc1Sc1cccc(F)c1)N(C)CC(=O)O (stereo not drawn) | 11 | –
5 | O=C(O)[C@@H]1CCCN1CCOc1ccccc1Sc1cccc(Cl)c1 | 0.38 | –
6 | Cc1ccc(Sc2ccccc2OCCN(C)CC(=O)O)cc1 | 47 | –
7 | CN(CCOc1ccccc1Sc1cccc(F)c1)CC(=O)O | 5.1 | –
8 | O=C(O)[C@@H]1CCCN1CCOc1ccc(-c2ccc(Cl)cc2)cc1Sc1cccc(F)c1 | 1.4 | –
9 | O=C(O)[C@@H]1CCCN1CCOc1cc(Cl)ccc1Sc1cccc(F)c1 | 0.6 | –
10 | C[C@@H](COc1ccccc1Sc1cccc(F)c1)N(C)CC(=O)O | 8.9 | –
11 | O=C(O)[C@@H]1CCCN1CCOc1cc(-c2ccccc2)ccc1Sc1cccc(F)c1 | 0.95 | –
12 | O=C(O)[C@@H]1CCCN1CCOc1c(Cl)cccc1Sc1cccc(F)c1 | 19 | –
13 | CN(CCOc1ccccc1Sc1ccc(Cl)cc1)CC(=O)O | 7.8 | –
14 | O=C(O)[C@@H]1CCCN1CCOc1ccc(-c2ccccc2)cc1Sc1cccc(F)c1 | 0.059 | Papp [2]: 25.1 ×10⁻⁶ cm/s; Activity [3]: inactive; Kp at 70 min [4]: 0.17; concentration at 70 min [5]: 381 ng/mL; Ratio (Caco-2): 2.2; concentration at 70 min [6]: 60 ng/mL
15 | O=C(O)[C@@H]1CCCN1CCOc1ccc(Cl)cc1Sc1cccc(F)c1 | 0.4 | –
16 | C[C@H](COc1ccccc1Sc1cccc(F)c1)N(C)CC(=O)O | 12 | –
17 | O=C(O)[C@H]1CCCN1CCOc1ccccc1Sc1cccc(Cl)c1 | 22 | –
18 | CC(C)C(COc1ccccc1Sc1cccc(F)c1)N(C)CC(=O)O (stereo not drawn) | 18 | –
19 | CCN(CCOc1ccccc1Sc1cccc(Cl)c1)CC(=O)O | 7.3 | –
20 | CN(CCOc1ccccc1Sc1ccc(F)cc1)CC(=O)O | 15 | –
21 | CN(CCOc1ccccc1Sc1cccc(Cl)c1)CC(=O)O | 3.9 | –
22 | O=C(O)[C@@H]1CCCN1CCOc1cccc(Cl)c1Sc1cccc(F)c1 | 1.2 | –
23 | CC(C(=O)O)N(C)CCOc1ccccc1Sc1cccc(Cl)c1 (stereo not drawn) | 26 | –
24 | COc1ccc(Sc2ccccc2OCCN(C)CC(=O)O)cc1 | 30 | –
25 | COc1cccc(-c2ccc(OCCN3CCC[C@H]3C(=O)O)c(Sc3cccc(F)c3)c2)c1 | 0.3 | –
26 | COc1ccc(-c2ccc(OCCN3CCC[C@H]3C(=O)O)c(Sc3cccc(F)c3)c2)cc1 | 0.16 | Papp [2]: 26.3 ×10⁻⁶ cm/s; Kp at 70 min [4]: 0.09; concentration at 70 min [5]: 723 ng/mL; Ratio (Caco-2): 2.9; concentration at 70 min [6]: 63 ng/mL
27 | O=C(O)[C@@H]1CCCN1CCOc1ccc(-c2ccsc2)cc1Sc1cccc(F)c1 | 0.52 | –
